From ChEMBL document CHEMBL1133534, “1,3-Diaryl-4,5,6,7-tetrahydro-2H-isoindole derivatives: a new series of potent and selective COX-2 inhibitors in which a sulfonyl group is not a structural requisite” (J Med Chem, 2000)
The source made the active and inactive calls. No cut-off for these calls is given here.

What was measured:
[1] = molecular target: T1, Prostaglandin G/H synthase 2 (Mus musculus, UniProt Q05769); assay: Inhibition against prostaglandin G/H synthase 2 from mouse resident macrophages
T1 sequence (Q05769 whole entry): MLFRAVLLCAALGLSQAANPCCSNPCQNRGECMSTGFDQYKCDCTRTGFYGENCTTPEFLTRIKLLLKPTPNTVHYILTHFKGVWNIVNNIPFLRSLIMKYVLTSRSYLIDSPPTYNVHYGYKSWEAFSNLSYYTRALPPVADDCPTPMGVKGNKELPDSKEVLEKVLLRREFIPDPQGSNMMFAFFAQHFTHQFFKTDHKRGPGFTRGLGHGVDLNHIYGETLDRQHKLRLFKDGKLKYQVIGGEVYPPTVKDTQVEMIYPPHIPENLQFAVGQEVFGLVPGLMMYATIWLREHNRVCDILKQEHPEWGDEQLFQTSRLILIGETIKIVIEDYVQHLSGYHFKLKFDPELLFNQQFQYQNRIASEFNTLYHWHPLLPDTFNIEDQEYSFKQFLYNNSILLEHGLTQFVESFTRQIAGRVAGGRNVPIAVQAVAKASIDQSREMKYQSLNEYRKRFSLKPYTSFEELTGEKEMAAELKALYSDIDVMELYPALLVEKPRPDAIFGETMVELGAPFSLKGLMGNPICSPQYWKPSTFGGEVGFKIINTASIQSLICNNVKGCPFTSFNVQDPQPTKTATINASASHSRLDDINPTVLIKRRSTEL

Rattus norvegicus [2] = assay: Effective dose for inhibition of edema after oral administration (95% confidence limits); type: functional
Outline: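 Adjuvant-induced arthritis in female Lewis rats, with oral dosing. Edema of the noninjected paw was read at day 21, 10 rats/group. ED50 was estimated by linear regression with 95% confidence limits.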

[3] = Gastric toxicity of the compound.
Outline: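 Male Swiss mice, fasted overnight with water, were dosed orally at 400 mg/kg or given vehicle, and killed by cervical dislocation 5 h later. The stomach was opened and mucosal damage scored blind from 0 (normal) to 5 (perforation). Mean ± SEM, 8 animals/group.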

Rattus norvegicus [4] = assay: Effective dose for inhibition of edema of the non injected paw in rat
[5] = (§1) Compound was evaluated for its effective dose to inhibit exudate PGE-2; type: functional; conditions: Mus musculus
Outline: (§2)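 Mice given compound or vehicle orally 18 h after air-pouch induction; 1 h later 500 µL sterile 1% carrageenan injected into pouch; sacrifice 5 h after carrageenan. Pouch lavaged with 2 mL heparinized HBSS, kept on ice, PGE2 measured by EIA after solid-phase extraction. ED50 from 3 or 4 dose points, at least 8 mice/group.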

[6] = (§3) Compound was evaluated for its effective dose to inhibit gastric PGE-2; type: functional; conditions: Mus musculus, Stomach
Outline: (§4)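 Mice with air pouches (18 h old) were dosed orally with compound or vehicle. After 1 h, 500 µL sterile 1% carrageenan was injected into the pouch, and mice were killed 5 h later. Pouch lavage (heparinized HBSS) was cooled on ice, and PGE2 was measured by EIA after solid-phase extraction. Excised stomachs were rinsed and incubated 15 min in PBS, and supernatant PGE2 was measured by EIA. ED50 from 3 or 4 doses, at least 8 mice/group.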

[7] = molecular target: T2, Prostaglandin G/H synthase 1 (Mus musculus, UniProt P22437); assay: Inhibition against prostaglandin G/H synthase 1 from mouse resident macrophages
T2 sequence (P22437 whole entry): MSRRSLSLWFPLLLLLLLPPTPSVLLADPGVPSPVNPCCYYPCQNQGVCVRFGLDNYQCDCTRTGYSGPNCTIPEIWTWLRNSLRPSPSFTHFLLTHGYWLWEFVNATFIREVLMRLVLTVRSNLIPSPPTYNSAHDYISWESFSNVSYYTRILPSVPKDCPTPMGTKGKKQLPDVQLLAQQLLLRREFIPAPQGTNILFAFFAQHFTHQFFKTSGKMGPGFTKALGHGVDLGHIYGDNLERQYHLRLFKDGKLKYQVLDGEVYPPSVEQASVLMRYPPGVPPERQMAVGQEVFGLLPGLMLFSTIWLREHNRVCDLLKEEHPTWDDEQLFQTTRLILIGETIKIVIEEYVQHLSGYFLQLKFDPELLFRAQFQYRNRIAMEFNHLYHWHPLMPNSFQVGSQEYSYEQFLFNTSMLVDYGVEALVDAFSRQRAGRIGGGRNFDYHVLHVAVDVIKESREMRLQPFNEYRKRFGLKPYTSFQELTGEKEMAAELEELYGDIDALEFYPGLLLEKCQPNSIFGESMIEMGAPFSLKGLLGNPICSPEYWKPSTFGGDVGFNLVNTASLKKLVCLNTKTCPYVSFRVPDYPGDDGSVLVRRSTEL

Mus musculus [8] = organism: Mus musculus; assay: as §1; outline: as §2
Mus musculus [9] = organism: Mus musculus; assay: as §3; type: tissue-based; conditions: Stomach; outline: as §4
[10] = molecular target: Prostaglandin G/H synthase 1 (Homo sapiens, UniProt P23219); assay: Tested in vitro for inhibition against Prostaglandin G/H synthase 1 in human blood
Chain of Prostaglandin G/H synthase 1 (Homo sapiens, UniProt P23219) (P23219 whole entry): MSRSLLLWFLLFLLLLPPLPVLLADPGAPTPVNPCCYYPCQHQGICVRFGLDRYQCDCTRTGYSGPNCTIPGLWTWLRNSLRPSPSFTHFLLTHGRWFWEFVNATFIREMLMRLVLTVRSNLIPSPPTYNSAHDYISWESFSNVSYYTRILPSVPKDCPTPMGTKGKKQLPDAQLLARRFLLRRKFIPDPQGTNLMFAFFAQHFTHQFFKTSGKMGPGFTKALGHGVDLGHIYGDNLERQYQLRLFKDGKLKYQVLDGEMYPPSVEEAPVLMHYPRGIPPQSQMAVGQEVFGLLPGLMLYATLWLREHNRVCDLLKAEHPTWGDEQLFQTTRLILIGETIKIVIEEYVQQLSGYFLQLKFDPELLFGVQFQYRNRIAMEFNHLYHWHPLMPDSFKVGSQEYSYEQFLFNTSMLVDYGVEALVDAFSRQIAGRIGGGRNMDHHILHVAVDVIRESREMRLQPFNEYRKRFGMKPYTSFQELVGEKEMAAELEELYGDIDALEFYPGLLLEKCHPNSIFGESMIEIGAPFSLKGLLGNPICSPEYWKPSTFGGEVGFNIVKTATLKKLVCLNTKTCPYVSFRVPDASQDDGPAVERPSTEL

[11] = molecular target: T3, Prostaglandin G/H synthase 2 (Homo sapiens, UniProt P35354)
T3 sequence (P35354 whole entry): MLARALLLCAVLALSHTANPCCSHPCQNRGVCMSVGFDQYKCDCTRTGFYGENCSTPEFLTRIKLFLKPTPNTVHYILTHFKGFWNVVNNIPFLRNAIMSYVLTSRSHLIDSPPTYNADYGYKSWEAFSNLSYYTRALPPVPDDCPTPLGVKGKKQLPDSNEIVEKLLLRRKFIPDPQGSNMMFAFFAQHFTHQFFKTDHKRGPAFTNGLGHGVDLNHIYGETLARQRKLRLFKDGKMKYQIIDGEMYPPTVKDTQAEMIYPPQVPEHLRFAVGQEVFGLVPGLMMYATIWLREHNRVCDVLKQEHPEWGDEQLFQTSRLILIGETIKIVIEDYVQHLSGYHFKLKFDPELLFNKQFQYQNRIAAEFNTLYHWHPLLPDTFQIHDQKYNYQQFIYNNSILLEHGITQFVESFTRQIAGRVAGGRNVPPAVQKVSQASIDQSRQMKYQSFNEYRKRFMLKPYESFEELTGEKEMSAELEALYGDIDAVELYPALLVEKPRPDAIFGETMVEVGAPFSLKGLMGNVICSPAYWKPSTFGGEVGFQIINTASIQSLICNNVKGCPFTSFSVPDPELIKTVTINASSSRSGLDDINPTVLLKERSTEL

Mus musculus [12] = organism: Mus musculus; assay: Compound was evaluated for its effective dose to inhibit exudate PGE-2; In active; outline: as §2
Rattus norvegicus [13] = assay: Inhibition of edema after oral administration at 2 mg/kg/day; type: functional
Outline: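 Adjuvant-induced arthritis in female Lewis rats. Compound was given orally at 2 mg/kg/day, and noninjected paw edema inhibition was read at day 21, 10 rats/group.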

SMILES	IC50 [1] [nM]	IC50 [7] [nM]	also measured
CNc1cc(-c2[nH]c(-c3ccc(F)c(NC)c3)c3c2C2CCC3C2)ccc1F	> 100		
Cc1ccc(-c2cc(C(F)(F)F)nn2-c2ccc(S(N)(=O)=O)cc2)cc1 [CELECOXIB]			ED50 (Rattus norvegicus [2]): 0.32 mg/kg/day; Gastric score [3]: 0.7; ED50 (Rattus norvegicus [4]): 0.37 mg/kg/day; ED50 [5]: 10 mg/kg; ED50 [6]: > 40 mg/kg
c1cn(-c2ccc(-c3[nH]c(-c4ccc(-n5ccnc5)cc4)c4c3CCCC4)cc2)cn1	> 100	1000	
c1ccc(CN2Cc3c(-c4ccccc4)[nH]c(-c4ccccc4)c3C2)cc1	> 100		
c1ccc(-c2cn3c(c2-c2ccccc2)CCC3)cc1	28.7	2500	
c1ccc(-c2[nH]c(-c3ccccc3)c3c2C2CCC3C2)cc1	2.6	100	ED50 (Mus musculus [8]): 20 mg/kg; ED50 (Mus musculus [9]): 80 mg/kg; Gastric score [3]: 0.3
c1ccc(-c2[nH]c(-c3ccccc3)c3c2C2CCC3CC2)cc1	1.6	250	ED50 (Mus musculus [8]): > 40 mg/kg; ED50 (Mus musculus [9]): > 40 mg/kg
C1=CC2CCC1c1c(-c3ccccc3)[nH]c(-c3ccccc3)c12	35.6	> 1000	
CC(=O)Nc1cc(-c2[nH]c(-c3ccc(F)c(NC(C)=O)c3)c3c2C2CCC3C2)ccc1F	> 100		
Fc1ccc(C2NC(c3ccc(F)cc3)c3ccccc32)cc1 (stereo not drawn)	> 100		
CC1=C(C)Cc2c(c(-c3ccccc3)n(C)c2-c2ccccc2)C1	> 1000		
Fc1ccc(-c2[nH]c(-c3ccc(F)cc3)c3c2C2CCC3C2)cc1			IC50 [10]: 1000 nM; ED50 (Rattus norvegicus [2]): 0.35 mg/kg/day; ED50 (Mus musculus [8]): 6.8 mg/kg; ED50 (Mus musculus [9]): > 40 mg/kg; Gastric score [3]: 0.3; IC50 [11]: 0.08 nM
Fc1ccc(-c2[nH]c(-c3ccc(F)cc3)c3c2C2C=CC3C2)cc1	4.5	500	
CS(=O)(=O)c1ccc(-c2[nH]c(-c3ccc(S(C)(=O)=O)cc3)c3c2C2CCC3C2)cc1	> 10000		
CC1Cc2c(-c3ccccc3)[nH]c(-c3ccccc3)c2CC1C (stereo not drawn)	3.1	1000	
c1ccc(-c2[nH]c(-c3ccccc3)c3c2CCC3)cc1		250	ED50 (Mus musculus [8]): 20 mg/kg; ED50 (Mus musculus [9]): 10 mg/kg
Nn1c(-c2ccccc2)c2c(c1-c1ccccc1)CCCC2	1.8	1000	
Cc1ccc(-c2[nH]c(-c3ccc(C)cc3)c3c2CCCC3)cc1		500	IN (Mus musculus [12]): inactive
Clc1ccc(-c2[nH]c(-c3ccc(Cl)cc3)c3c2CCCC3)cc1	5	> 5000	ED50 (Mus musculus [8]): 20 mg/kg; ED50 (Mus musculus [9]): > 80 mg/kg
Cn1c(-c2ccccc2)c2c(c1-c1ccccc1)CCCC2	> 1000		

SMILES	IC50 [1] [nM]	IC50 [7] [nM]	also measured
c1ccc(-c2cc(-c3ccccc3)n3c2CCC3)cc1	50	< 1000	
CS(=O)(=O)Nn1c(-c2ccccc2)c2c(c1-c1ccccc1)CCCC2	500	> 1000	
c1cc(-c2[nH]c(-c3ccncc3)c3c2C2CCC3C2)ccn1	> 100		
COc1ccc2c(c1)c(CC(=O)O)c(C)n2C(=O)c1ccc(Cl)cc1 [INDOMETHACIN]			Gastric score [3]: 2.4
O=C(O)Cn1c(-c2ccccc2)c2c(c1-c1ccccc1)CCCC2	> 100		
Fc1ccc(-c2[nH]c(-c3ccc(F)cc3)c3c2C2CCC3CC2)cc1	0.6	230	IC50 [10]: 30000 nM; ED50 (Rattus norvegicus [2]): 0.15 mg/kg/day; ED50 (Mus musculus [8]): 3.5 mg/kg; ED50 (Mus musculus [9]): > 20 mg/kg; Gastric score [3]: 0.3; IC50 [11]: 0.12 nM
CC1=C(C)Cc2c(-c3ccccc3)[nH]c(-c3ccccc3)c2C1	14.5	> 100	
c1ccc(C2NC(c3ccccc3)c3ccccc32)cc1 (stereo not drawn)		> 2500	
CSc1ccc(-c2[nH]c(-c3ccc(SC)cc3)c3c2CCCC3)cc1	500	500	
Fc1ccc(-c2[nH]c(-c3ccc(F)cc3)c3c2CCCC3)cc1	1.7	100	ED50 (Mus musculus [8]): 20 mg/kg; ED50 (Mus musculus [9]): 50 mg/kg; inhibition in vivo at 2 mg/kg/day (Rattus norvegicus [13]): 15%
c1ccc(-c2cc3n(c2-c2ccccc2)CCC3)cc1	10	< 1000	
c1ccc([C@H]2N[C@H](c3ccccc3)c3ccccc32)cc1		> 2500	ED50 (Mus musculus [8]): 100 mg/kg; ED50 (Mus musculus [9]): 100 mg/kg
c1ccc(-c2[nH]c(-c3ccccc3)c3c2CCCC3)cc1	1.5	100	ED50 (Mus musculus [8]): 20 mg/kg; ED50 (Mus musculus [9]): 50 mg/kg
Clc1cc2c(cc1Cl)C(c1ccccc1)NC2c1ccccc1 (stereo not drawn)	> 100		
c1ccc(-c2[nH]c(-c3ccccc3)c3c2CNC3)cc1	> 100	1000	
Fc1ccc(-c2[nH]c(-c3ccc(-n4ccnc4)cc3)c3c2CCCC3)cc1	42	500	
COc1ccc(-c2[nH]c(-c3ccc(OC)cc3)c3c2CCCC3)cc1	21.3	1000	
CS(=O)(=O)c1ccc(-c2[nH]c(-c3ccc(F)cc3)c3c2C2CCC3C2)cc1 (stereo not drawn)	700	> 5000	
c1ccc(-c2sc(-c3ccccc3)c3ccccc23)cc1	10.9	1000	
